Measured values from different studies.
Cell line: PC-3
Read-out: cell growth or viability

`O=C(CN1C(=O)/C(=C/c2ccc(C(F)(F)F)cc2)SC1=S)Nc1ccccc1` has an inhibition of 32.1% (MTT; 10 µM).
`COc1ccc(-c2ccc(-c3ccc(C(=N)N)nc3)s2)cc1Cl` gave a GI50 of 1780 nM.
The GI50 of `Cc1ncsc1-c1ccc(CNC(=O)[C@@H]2C[C@@H](O)CN2C(=O)[C@@H](NC(=O)CCCCCCCCCC(=O)N2CCN(CC[C@H](NC(=O)C3(N)CCN(c4ncnc5[nH]ccc45)CC3)c3ccc(Cl)cc3)CC2)C(C)(C)C)cc1` is reported as 180 nM (72 h).
For `COc1cccc(Oc2ccccc2NC(=O)CNC(=O)c2cccc3ccccc23)c1`, the GI50 was 282 nM (SRB; 48 h).
`COc1ccc(C(=O)/C=C/c2cccnc2)cc1S(N)(=O)=O` has a GI50 of 16600 nM (SRB; 48 h).
The inhibition of `COc1cccc(NC(=O)CN2C(=O)/C(=C/C3CC3)SC2=S)c1` is reported as 18.6% (MTT; 10 µM).
`N#Cc1cccc(NC(=O)C2CCCN(C(=O)c3cc(C(F)(F)F)cc(C(F)(F)F)c3)C2)c1` (centres unmarked) has an inhibition of 0% (WST-1; 100 µM).
The inhibition of `COc1cc2c(c(OC)c1OC)-c1ccc(OC)c(=O)cc1[C@@H](NC(C)=O)CC2` is reported as 58.6% (MTT; 10 µM).
`COc1ccc(C(=O)/C=C/c2cccc(Cl)c2)cc1S(N)(=O)=O` gave a GI50 of 2200 nM (SRB; 48 h).
`COc1cccc(NC(=O)CN2C(=O)/C(=C/c3ccc(F)cc3)SC2=S)c1` gave an inhibition of 13% (MTT; 10 µM).
For `COc1cccc(NC(=O)C2CCCN(C(=O)c3cc(C(F)(F)F)cc(C(F)(F)F)c3)C2)c1` (centres unmarked), the inhibition was 0% (WST-1; 100 µM).
With `COc1cccc(NC(=O)CN2C(=O)/C(=C/c3ccco3)SC2=S)c1` the inhibition was 8.63% (MTT; 10 µM).
The inhibition of `O=C(c1ccccc1)c1cccc(NC(=O)C2CCCN(C(=O)c3cc(C(F)(F)F)cc(C(F)(F)F)c3)C2)c1` (centres unmarked) is reported as 0% (WST-1; 100 µM).
`COc1ccc(C(=O)/C=C/c2cccc(Br)c2)cc1S(N)(=O)=O` gave a GI50 of 2000 nM (SRB; 48 h).
For `O=C(CN1C(=O)/C(=C/c2ccc(Cl)cc2Cl)SC1=S)Nc1ccccc1`, the inhibition was 19.2% (MTT; 10 µM).
For `O=C(Nc1cccc(CN2CCOCC2)c1)C1CCCN(C(=O)c2cc(C(F)(F)F)cc(C(F)(F)F)c2)C1` (centres unmarked), the inhibition was 0% (WST-1; 100 µM).
For `COc1ccc(C(=O)/C=C/c2ccc3ccccc3c2)cc1S(N)(=O)=O`, the GI50 was 1800 nM (SRB; 48 h).
`O=C(Nc1cccc(N2CCCC2=O)c1)C1CCCN(C(=O)c2cc(C(F)(F)F)cc(C(F)(F)F)c2)C1` (centres unmarked) has an inhibition of 0% (WST-1; 100 µM).
The inhibition of `COc1cccc(NC(=O)CN2C(=O)/C(=C/c3ccccc3)SC2=S)c1` is reported as 17.8% (MTT; 10 µM).
With `O=C(Nc1cccc(Oc2ccccc2)c1)C1CCCN(C(=O)c2cccc(-c3ccco3)c2)C1` (centres unmarked) the inhibition was 0% (WST-1; 100 µM).
`COc1ccc(C(=O)/C=C/c2ccc(Cl)c(Cl)c2)cc1S(N)(=O)=O` gave an inhibition of 90% (SRB; 10 µM).
The inhibition of `O=C(Nc1cccc(Oc2ccccn2)c1)C1CCCN(C(=O)c2cc(C(F)(F)F)cc(C(F)(F)F)c2)C1` (centres unmarked) is reported as 0% (WST-1; 100 µM).
`COc1ccc(C(=O)/C=C/c2cccc3ccccc23)cc1S(N)(=O)=O` has a GI50 of 2300 nM (SRB; 48 h).
